Measured values reported in ChEMBL document CHEMBL1138962, “Exploration of a new type of antimalarial compounds based on febrifugine” (J Med Chem, 2006).
Values after ≈ are worked out from the molar mass of the structure shown.

Tests used:
[1] = test system: L929; assay: Cytotoxicity against mouse L929 cells by MTT assay; type: functional, cell-based
Method in brief: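 MTT assay in mouse L929 cells (1.8 × 10⁴ cells/well) in RPMI-1640 with 10% FBS. Compound added in distilled water or 10% DMSO (added solution), then 48 h at 37 °C, 5% CO₂. MTT 4 h, formazan dissolved in DMSO, absorbance read at 570 and 655 nm. EC50 from dose-response curve.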

[2] = test system: Plasmodium falciparum; assay: Antimalarial activity against chloroquine-resistant Plasmodium falciparum K1 by pLDH reporter assay; type: functional, organism-based
Method in brief: (§1)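 P. falciparum cultured in human A+ erythrocytes in RPMI-1640 (25 mM HEPES, hypoxanthine, gentamicin) with 10% human plasma, 37 °C, 93% N2/4% CO2/3% O2. Asynchronous parasites at 2.0% hematocrit, 0.5% parasitaemia. Compound added in water or 5% DMSO, 72 h at 37 °C. pLDH read-out: Malstat, then NBT/PES, formazan at 650 nm. EC50 from dose-response curve.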

[3] = test system: Plasmodium falciparum; assay: Antimalarial activity against chloroquine-sensitive Plasmodium falciparum FCR3 by pLDH reporter assay; type: functional, organism-based; method in brief: as §1
[4] = Toxicity in po dosed ICR mouse; type: organism-based; settings: in vivo
Method in brief: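 Acute toxicity in mice, compound given orally. LD50 determined.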

[5] = Therapeutic index; LD50 for ICR mice (Mus musculus)/ED50 against Plasmodium berghei NK65; settings: read-out: Ratio LD50/ED50
Method in brief: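 Index is mouse LD50 (oral acute toxicity) divided by oral ED50 against P. berghei in mice. For ED50, a 4-day suppressive test was used. Male ICR mice (18-20 g) were inoculated iv with 10⁶ parasitized RBC. Compound was given po in 5% gum arabic 2 h post-infection, then once daily on days 1-3. Parasitaemia was read from tail-blood thin films on day 4.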

[6] = test system: Plasmodium berghei; assay: Antimalarial activity against Plasmodium berghei NK65 infected ICR mice (Mus musculus) peroral dose; type: functional
Method in brief: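 P. berghei NK65 4-day suppressive test. Male ICR mice (18-20 g) infected i.v. with 10⁶ parasitized red cells. Compounds suspended in 5% gum arabic, given orally 2 h post-infection (Day 0), then once daily Days 1-3. Day 4 tail-vein blood, parasitaemia from thin blood films; ED50 from dose-response curve.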

[7] = test system: L929; assay: Selectivity for L929 cells over Plasmodium falciparum FCR3 as EC50 ratio; type: functional
Method in brief: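 Ratio of L929 EC50 to P. falciparum FCR-3 EC50. L929 EC50 by 48 h MTT assay. FCR-3 EC50 by pLDH assay: asynchronous parasites in human erythrocytes (2.0% hematocrit, 0.5% parasitaemia), RPMI with 10% human plasma. Incubated 72 h at 37 °C under 93% N₂/4% CO₂/3% O₂. Malstat/NBT-PES read-out at 650 nm; EC50 from dose-response curves.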

Row | SMILES | EC50 [1] [µg/mL] | EC50 [2] [µg/mL] | EC50 [3] [µg/mL] | LD50 [4] [mg/kg] | selectivity ratio [5] | ED50 ([6]; Plasmodium berghei, NK65, po) [mg/kg] | Ratio EC50 [7] | ED50 [6] [mg/kg]
1 | O=C(C[C@H]1NCCC[C@@H]1O)Nc1nc(O)c2ccccc2n1 | > 100 | > 1 | > 1 |  |  |  |  | 
2 | O=C(CN1CCCC(O)C1)Cn1cnc2ccccc2c1=O (stereo not drawn) | > 100 | > 1 | > 1 |  |  |  |  | 
3 | O=C(COC1CCCNC1)Cn1cnc2ccccc2c1=O (stereo not drawn) | > 100 | > 1 | > 1 |  |  |  |  | 
4 | O=c1c2ccccc2ncn1CCC[C@H]1NCCC[C@@H]1O | 4.45 (≈ 15.5 µM) | 0.0236 (≈ 0.0821 µM) | 0.0225 (≈ 0.0783 µM) | > 320 | > 14 | 22.5 | 198 | 
5 | O=c1c2ccccc2ncn1CCCC[C@H]1NCCC[C@@H]1O | > 100 | > 1 | > 1 |  |  |  |  | 
6 | O=c1c2ccccc2ncn1CC[C@H]1NCCC[C@@H]1O | > 100 | > 1 | > 1 |  |  |  |  | 
7 | CC[C@H](O)[C@@H](CC(=O)Cn1cnc2ccccc2c1=O)NC | 6.44 (≈ 21.2 µM) | > 1 | > 1 |  |  |  | <6.44 | 
8 | O=C(C[C@H]1NCCC[C@@H]1O)Cn1cnc2ccsc2c1=O (relative stereo) | 0.563 (≈ 1.83 µM) | 0.00319 (≈ 0.0104 µM) | 0.00306 (≈ 0.00996 µM) | 88 | 30 |  | 184 | 2.95
9 | Cc1nc2ccccc2c(=O)n1CC(=O)C[C@H]1NCCC[C@@H]1O (relative stereo) | 15.6 (≈ 49.5 µM) | 0.19 (≈ 0.602 µM) | 0.116 (≈ 0.368 µM) |  |  |  | 134 | 
10 | O=C(C[C@H]1NCCC[C@@H]1O)Cn1nnc2ccccc2c1=O (relative stereo) | 16.4 (≈ 54.2 µM) |  | 0.154 (≈ 0.509 µM) |  |  |  | 106 | 
11 | O=C(C[C@H]1NCCC[C@@H]1O)Cn1ccc(=O)c2ccccc21 (relative stereo) | > 100 | > 1 | > 1 |  |  |  |  | 
12 | O=C(C[C@H]1NCCC[C@@H]1O)Cn1cnc2ncnc-2c1O (relative stereo) | > 100 | 0.943 (≈ 3.24 µM) | 0.506 (≈ 1.74 µM) |  |  |  | >198 | 
13 | O=C(C[C@H]1NCCC[C@@H]1O)Cn1cnc2ccc(F)cc2c1=O (relative stereo) | 0.079 (≈ 0.247 µM) | 0.000916 (≈ 0.00287 µM) | 0.00073 (≈ 0.00229 µM) | < 2.5 |  |  | 108 | 
14 | O=C(C[C@@H]1NCCC[C@H]1O)Cn1cnc2ccccc2c1=O (single isomer, unassigned) [FEBRIFUGINE] | 0.167 (≈ 0.554 µM) | 0.0014 (≈ 0.00465 µM) | 0.00142 (≈ 0.00471 µM) | 7.1 | 17 | 0.41 | 118 | 
15 | C[C@@H]1CC[C@H]2[C@@H](C)C(=O)O[C@@H]3O[C@@]4(C)CC[C@@H]1[C@]32OO4 [ARTEMISININ] | > 100 | 0.0117 (≈ 0.0414 µM) | 0.0179 (≈ 0.0634 µM) |  |  |  | >5590 | 
16 | CCN(CC)CCCC(C)Nc1ccnc2cc(Cl)ccc12 (stereo not drawn) [CHLOROQUINE] | 18.6 (≈ 58.1 µM) | 0.375 (≈ 1.17 µM) | 0.0475 (≈ 0.148 µM) |  |  | 1.53 | 392 | 
